Assays:
Assay type in all cases: functional
Rattus norvegicus [1] = assay: Systolic blood pressure at intervals from 1 to 6 hr in groups of six rats after 0.3 mg/kg p.o. administration.; conditions: route oral
In short: (§1)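 Conscious spontaneously hypertensive rats of Okamoto origin, 14-24 weeks old, with systolic pressure >180 mmHg, were used in groups of six. Dosing was oral by esophageal needle as a solution or suspension in 1% w/v methylcellulose. Systolic pressure was taken by tail-cuff before dosing and at intervals up to 6 h postdose. Each determination was the mean of at least six recordings.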

Rattus norvegicus [2] = assay: Systolic blood pressure was measured at intervals from 1 to 6 hr in groups of six rats after oral administration of a dose of 0.1 mg/kg; in short: as §1
Rattus norvegicus [3] = assay: Systolic blood pressure was measured at intervals from 1 to 6 hr in groups of six rats after oral administration of a dose of 1.0 mg/kg; in short: as §1
Oryctolagus cuniculus = organism: Oryctolagus cuniculus; assay: Increase in rubidium-86 efflux in rabbit isolated mesenteric artery over basal rate
In short: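 Segments (10-20 mg wet weight) of New Zealand White rabbit mesenteric artery were held 30 min in aerated (19:1 O2-CO2) HEPES buffer, pH 7.4, at 37 °C. They were loaded with 100-200 µCi rubidium-86 over 90 min, then moved every 3 min through label-free buffer. Compound at 1 × 10^-5 M was present over min 30-48. Efflux was counted by liquid scintillation. Value is the maximum rate coefficient over min 30-45 as a percentage of basal (mean over min 21-30), ± standard error.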

Rattus norvegicus [4] = assay: Systolic blood pressure was measured at intervals from 1 to 6 hr in groups of six rats after oral administration of a dose of 10 mg/kg; in short: as §1
Rattus norvegicus [5] = assay: Systolic blood pressure was measured at intervals from 1 to 6 h in groups of six rats after oral administration of a dose of 1 mg/kg; in short: as §1
Rattus norvegicus [6] = assay: Systolic blood pressure was measured at intervals from 1 to 6 hr in groups of six rats after oral administration of a dose of 3 mg/kg; in short: as §1
Rattus norvegicus [7] = assay: Systolic blood pressure was measured at intervals from 1 to 6 hr in groups of six rats after oral administration of a dose of 1 mg/kg; in short: as §1
Rattus norvegicus [8] = assay: Systolic blood pressure was measured at intervals from 1 to 6 hr in groups of six rats after oral administration of a dose of 10.0 mg/kg; in short: as §1

Compound | Decrease in blood pressure (Rattus norvegicus [1]) [%] | Decrease in blood pressure (Rattus norvegicus [3]) [%] | Decrease in blood pressure (Rattus norvegicus [4]) [%] | other results
CC(=O)NC1c2cc(C#N)ccc2OC(C)(C)[C@H]1O (some centres not stated) | 47 | 67 | – | Decrease in blood pressure (Rattus norvegicus [2]): 18%; Increase (Oryctolagus cuniculus): 59%
CC1(C)Oc2ccc(C#N)cc2C(NC(=O)c2c[nH]c3ccccc23)[C@@H]1O (some centres not stated) | – | – | 13 | –
CC(C)(C)NC(=O)NC1c2cc(C#N)ccc2OC(C)(C)[C@H]1O (some centres not stated) | – | – | 8 | –
CC1(C)Oc2ccc(C#N)cc2C(N2CCCC2=O)C1O (configuration not stated) [CROMAKALIM] | 39 | 47 | – | Decrease in blood pressure (Rattus norvegicus [2]): 13%; Increase (Oryctolagus cuniculus): 110%
CCC(=O)NC1c2cc(C#N)ccc2OC(C)(C)[C@H]1O (some centres not stated) | 10 | 29 | – | –
CC(=O)Nc1cc2c(cc1[N+](=O)[O-])C(NC(C)=O)[C@H](O)C(C)(C)O2 (some centres not stated) | 38 | – | – | Decrease in blood pressure (Rattus norvegicus [2]): 9%
CC(=O)NC1c2cc(C#N)ccc2OC(C)(C)[C@H]1OC(C)=O (some centres not stated) | 34 | – | – | Decrease in blood pressure (Rattus norvegicus [5]): 61%; Decrease in blood pressure (Rattus norvegicus [2]): 9%
CCN(C(C)=O)C1c2cc(C#N)ccc2OC(C)(C)[C@H]1O (some centres not stated) | 14 | 22 | – | –
CCOC(=O)C(=O)NC1c2cc(C#N)ccc2OC(C)(C)[C@H]1O (some centres not stated) | – | – | 12 | –
CC(=O)NC1=CC(C)(C)Oc2ccc(C#N)cc21 | – | – | – | Decrease in blood pressure (Rattus norvegicus [6]): 52%; Decrease in blood pressure (Rattus norvegicus [7]): 20%
CC1(C)Oc2ccc(C#N)cc2C(NC(=O)c2ccccn2)[C@@H]1O (some centres not stated) | 36 | – | – | Decrease in blood pressure (Rattus norvegicus [2]): 22%; Increase (Oryctolagus cuniculus): 53%
CNCC(=O)NC1c2cc(C#N)ccc2OC(C)(C)[C@H]1O (some centres not stated) | – | – | 15 | –
CC1(C)Oc2ccc(C#N)cc2C(NC(=O)c2ccc[nH]2)[C@@H]1O (some centres not stated) | 12 | 50 | – | –
CC(=O)NC1c2cc(C(C)=O)ccc2OC(C)(C)[C@H]1O (some centres not stated) | 23 | 61 | – | Decrease in blood pressure (Rattus norvegicus [2]): 20%; Increase (Oryctolagus cuniculus): 38%
CCCCC(=O)NC1c2cc(C#N)ccc2OC(C)(C)[C@H]1O (some centres not stated) | – | – | 64 | Decrease in blood pressure (Rattus norvegicus [6]): 18%
CCOC(=O)NC1c2cc(C#N)ccc2OC(C)(C)[C@H]1O (some centres not stated) | – | – | – | Decrease in blood pressure (Rattus norvegicus [6]): 22%; Decrease in blood pressure (Rattus norvegicus [7]): 13%; Decrease in blood pressure (Rattus norvegicus [8]): 54%
CNC(=O)NC1c2cc(C#N)ccc2OC(C)(C)[C@H]1O (some centres not stated) | 31 | 61 | – | Decrease in blood pressure (Rattus norvegicus [2]): 14%; Increase (Oryctolagus cuniculus): 63%
CC(=O)NC1c2ccccc2OC(C)(C)[C@H]1O (some centres not stated) | – | – | 13 | –
CC(=O)NC1CC(C)(C)Oc2ccc(C#N)cc21 (configuration not stated) | 18 | 44 | – | –
CCCCNC(=O)NC1c2cc(C#N)ccc2OC(C)(C)[C@H]1O (some centres not stated) | – | – | 29 | Decrease in blood pressure (Rattus norvegicus [7]): 11%

Compound | Decrease in blood pressure (Rattus norvegicus [1]) [%] | Decrease in blood pressure (Rattus norvegicus [3]) [%] | Decrease in blood pressure (Rattus norvegicus [4]) [%] | other results
CC(=S)NC1c2cc(C#N)ccc2OC(C)(C)[C@H]1O (some centres not stated) | 26 | 53 | – | –
COCC(=O)NC1c2cc(C#N)ccc2OC(C)(C)[C@H]1O (some centres not stated) | 16 | 32 | – | –
CC(N/C(=N\C#N)Nc1ccncc1)C(C)(C)C (configuration not stated) [PINACIDIL ANHYDROUS] | – | – | – | Decrease in blood pressure (Rattus norvegicus [6]): 39%; Decrease in blood pressure (Rattus norvegicus [7]): 11%; Increase (Oryctolagus cuniculus): 72%
CC1(C)Oc2ccc(C#N)cc2C(NC(N)=O)[C@@H]1O (some centres not stated) | – | – | – | Decrease in blood pressure (Rattus norvegicus [6]): 46%; Decrease in blood pressure (Rattus norvegicus [7]): 18%; Decrease in blood pressure (Rattus norvegicus [8]): 56%
CC1(C)Oc2ccc(C#N)cc2C(NC(=O)c2ccccc2)[C@@H]1O (some centres not stated) | 16 | 41 | – | –
CC1(C)Oc2ccc(C#N)cc2C(NC(=O)c2cccnc2)[C@@H]1O (some centres not stated) | 27 | 43 | – | –
CC1(C)Oc2ccc(C#N)cc2C(NC(=O)c2ccc3ccccc3c2)[C@@H]1O (some centres not stated) | – | – | 35 | Decrease in blood pressure (Rattus norvegicus [7]): 6%; Increase (Oryctolagus cuniculus): 17%
CC1(C)Oc2ccc(C#N)cc2C(NC(=O)CCl)[C@@H]1O (some centres not stated) | – | – | 28 | –
CC1(C)Oc2ccc(C#N)cc2C(NC(=O)NC(=O)C(Cl)(Cl)Cl)[C@@H]1O (some centres not stated) | – | – | 28 | Decrease in blood pressure (Rattus norvegicus [7]): 13%
CC1(C)Oc2ccc(C#N)cc2C(NC(=O)Nc2ccccc2)[C@@H]1O (some centres not stated) | – | – | 13 | –
CC(=O)Nc1cc2c(cc1[N+](=O)[O-])OC(C)(C)[C@@H](O)C2NC(C)=O (some centres not stated) | – | – | – | Decrease in blood pressure (Rattus norvegicus [6]): 16%
C/N=C(/S)NC1c2cc(C#N)ccc2OC(C)(C)[C@H]1O (some centres not stated) | – | – | – | Decrease in blood pressure (Rattus norvegicus [6]): 33%; Decrease in blood pressure (Rattus norvegicus [7]): 16%; Decrease in blood pressure (Rattus norvegicus [8]): 50%
CC1(C)Oc2ccc(C#N)cc2C(NC=O)[C@@H]1O (some centres not stated) | – | – | 26 | Decrease in blood pressure (Rattus norvegicus [7]): 10%
CC1(C)Oc2ccc(C#N)cc2C(NC(=O)c2ccoc2)[C@@H]1O (some centres not stated) | 19 | 35 | – | –
CC1(C)Oc2ccc(C#N)cc2C(NC(=O)c2ccco2)[C@@H]1O (some centres not stated) | 11 | 54 | – | –
CC(=O)NC1c2cc(Br)c([N+](=O)[O-])cc2OC(C)(C)[C@H]1O (some centres not stated) | 25 | 51 | – | –
CCCN(C(C)=O)C1c2cc(C#N)ccc2OC(C)(C)[C@H]1O (some centres not stated) | – | – | – | Decrease in blood pressure (Rattus norvegicus [6]): 58%; Decrease in blood pressure (Rattus norvegicus [7]): 24%
CC(=O)N(C)C1c2cc(C#N)ccc2OC(C)(C)[C@H]1O (some centres not stated) | 11 | 31 | – | –
CC(=O)NC1c2cc(Cl)ccc2OC(C)(C)[C@H]1O (some centres not stated) | – | – | 34 | Decrease in blood pressure (Rattus norvegicus [7]): 8%
CC(=O)NC1c2cc(C#N)c([N+](=O)[O-])cc2OC(C)(C)[C@H]1O (some centres not stated) | 46 | – | – | Decrease in blood pressure (Rattus norvegicus [2]): 26%

— ChEMBL document CHEMBL1125057, “Synthesis and antihypertensive activity of 4-(substituted-carbonylamino)-2H-1-benzopyrans” (1990)
